This note sets out measurements from PubChem BioAssay AID602154 (Broad Institute, 2011).

Activity calls are given as the source filed them.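 How the source made its calls: active means compounds reducing DiI-HDL uptake fluorescence after washout, with fitted AC50 at most twice the top tested dose; inconclusive means flat partial inhibition of 30 to 70% or a poor fit; inactive means the rest.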

Sequence of Scavenger receptor class B member 1 (Mus musculus) (Q61009 whole entry, looked up): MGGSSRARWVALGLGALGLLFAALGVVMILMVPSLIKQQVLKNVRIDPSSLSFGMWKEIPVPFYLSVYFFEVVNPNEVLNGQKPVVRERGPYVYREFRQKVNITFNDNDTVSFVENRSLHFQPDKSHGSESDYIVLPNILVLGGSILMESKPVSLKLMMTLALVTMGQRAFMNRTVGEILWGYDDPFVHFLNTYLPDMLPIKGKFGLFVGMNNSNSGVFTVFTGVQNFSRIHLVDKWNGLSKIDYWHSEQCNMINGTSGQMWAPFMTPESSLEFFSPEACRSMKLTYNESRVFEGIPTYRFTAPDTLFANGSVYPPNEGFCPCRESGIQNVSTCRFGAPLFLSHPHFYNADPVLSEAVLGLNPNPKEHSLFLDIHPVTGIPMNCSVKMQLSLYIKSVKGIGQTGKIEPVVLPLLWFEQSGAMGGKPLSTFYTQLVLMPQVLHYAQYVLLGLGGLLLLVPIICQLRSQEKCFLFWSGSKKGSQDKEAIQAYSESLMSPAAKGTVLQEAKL

The assay concerns the target Scavenger receptor class B member 1 (Mus musculus) (UniProt Q61009). The assay can be described thus: reversibility of SR-BI HDL uptake inhibition, late-stage follow-up, mechanism study for SR-BI HDL uptake inhibitor project, ldlA[mSR-BI] CHO cells, fluorescence (AID 602154). The conditions noted are these: DiI-HDL uptake after washout. The essentials:
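Material: ldlA[mSR-BI] CHO cells, LDL-receptor-deficient, overexpressing mouse SR-BI; reagent: 10 µg/mL DiI-HDL; incubation: compound 2 h at 37 °C, 4 h washout, 3 h HDL uptake; signal: DiI fluorescence, 550/595 nm, bottom read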
Regarding `COCC(=O)N1CCc2cc(-c3csc(NC(=O)c4cc(OC)cc(OC)c4)n3)ccc21`, the AC50 was 860 nM.
Next, `C[C@H](C(=O)NC1CCCC1)N(C(=O)Cn1nnc(-c2ccc3c(c2)OCO3)n1)C1CCCCC1`: > 70000 nM (inactive); `CCCCCCC1CCC/C1=N\NC(N)=S` (stereo not drawn): 0.598 nM.
